# LEDGF integ inh = blockers of LEDGF/p75-dependent integrase strand transfer – biochemical, TR-FRET, high throughput, primary screen. HIV-1 integrase (with human LEDGF/p75). TR-FRET IN-LEDGF/p75 DNA integration, Eu/Cy5. inhibition, % at 3.7 µM. 370,000 tested, 0.64% active;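 active = inhibition above the screen-wide mean plus 3 SD, cut at about 13% in these data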;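 also: signal is the Cy5 over europium emission ratio at 671 and 618 nm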
# Rin1 Abl inh = inhibitors of Rin1-Abl protein binding, primary screen, biochemical, TR-FRET. 360,000 tested, 0.4% active. inhibition, % at 7.35 µM. Tyrosine-protein kinase ABL1 (Homo sapiens) + Ras and Rab interactor 1 (Homo sapiens), …. AID 588664, 2011; in the data active = inhibition above about 5%, passing the limit was not always enough
# UHRF1 MBD2 ctr = UHRF1 methylated DNA binding inhibitors, primary screen, counter-screen for MBD2 inhibitor project, biochemical, TR-FRET, human UHRF1, single concentration | E3 ubiquitin-protein ligase UHRF1 (Homo sapiens), Q96T88 | UHRF1 binding to methylated oligo | inhibition, % at 4.4 µM | 370,000 tested, 0.75% active | AID 687016, 2013; in the data active = inhibition above about 21%;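 also: UHRF1 SRA domain binding a hemimethylated CpG hairpin DNA probe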
# Target sequence (Q96T88 whole entry, looked up, the tested form may be a part): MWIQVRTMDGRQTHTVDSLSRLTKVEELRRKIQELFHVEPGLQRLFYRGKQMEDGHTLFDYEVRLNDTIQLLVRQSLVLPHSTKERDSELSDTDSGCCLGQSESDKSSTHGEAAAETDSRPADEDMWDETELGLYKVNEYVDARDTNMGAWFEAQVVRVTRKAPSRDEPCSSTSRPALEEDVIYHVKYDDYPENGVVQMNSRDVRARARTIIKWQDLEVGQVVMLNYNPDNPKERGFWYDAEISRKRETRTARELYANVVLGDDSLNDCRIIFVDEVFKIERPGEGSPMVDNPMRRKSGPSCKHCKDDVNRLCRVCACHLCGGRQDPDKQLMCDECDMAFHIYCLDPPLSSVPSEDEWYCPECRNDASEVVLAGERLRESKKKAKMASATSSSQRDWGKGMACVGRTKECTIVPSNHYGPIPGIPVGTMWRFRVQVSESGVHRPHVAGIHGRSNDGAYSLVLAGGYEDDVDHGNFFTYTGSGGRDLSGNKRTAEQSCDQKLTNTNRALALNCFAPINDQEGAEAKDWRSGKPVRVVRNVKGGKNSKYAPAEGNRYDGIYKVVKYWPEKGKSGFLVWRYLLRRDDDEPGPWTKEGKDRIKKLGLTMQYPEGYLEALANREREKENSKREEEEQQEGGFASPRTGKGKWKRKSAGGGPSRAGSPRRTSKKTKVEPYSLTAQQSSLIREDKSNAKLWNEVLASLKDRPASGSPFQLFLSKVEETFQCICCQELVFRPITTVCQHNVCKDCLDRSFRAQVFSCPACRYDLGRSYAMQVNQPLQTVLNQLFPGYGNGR
# TDP2 absorb = human TDP2 enzyme inhibitors, primary screen, biochemical, epi absorbance, recombinant enzyme | Tyrosyl-DNA phosphodiesterase 2 (Homo sapiens), O95551 | 370,000 tested, 0.34% active | T5PNP hydrolysis, p-nitrophenol absorbance 415 nm | inhibition, % at 12.8 µM;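 active = inhibition above the mean of all tested compounds plus 3 SD, set per campaign, cut at about 25% in these data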
#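 Test system: Human TDP2 enzyme | Reagent: 5 mM T5PNP | Compound dosing: 12.8 µM single point, 1% DMSO | Incubation: Enzyme reaction with compound for 2 h at 37 °C | Technique: p-Nitrophenol epi absorbance | Read-out: % inhibition relative to enzyme-containing and enzyme-free wells | Benchmarks: High control without enzyme, low control DMSO plus TDP2 | Replicates: Singlicate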
# MBD2 DNA inh = inhibitors of MBD2 binding to methylated DNA, primary screen, biochemical, TR-FRET, DNA-binding domain, human; MBD2 binding to methylated oligonucleotide; Methyl-CpG-binding domain protein 2 (Homo sapiens), Q9UBB5; 370,000 tested, 0.31% active; AID 686964, 2013; inhibition, % at 4.4 µM; in the data active = inhibition above about 13%
# IN multimer act = HIV-1 IN multimer formation enhancers, counter-screen for LEDGF/p75 integration inhibitor project, biochemical, TR-FRET. shares compounds with LEDGF integ inh. TR-FRET HIV-1 integrase multimerization. activation, % at 7.7 µM. 2,000 tested, 17% active. AID 1053131, 2014; in the data active = activation above about 8.9%
# TR-FRET interf = TR-FRET optical interference artefacts, confirmation, artefact control for LEDGF/p75-dependent integration inhibitor project, biochemical, HIV-1 IN multimerization; shares compounds with LEDGF integ inh; TR-FRET optical interference counterscreen; inhibition, % at 7.7 µM; 2,000 tested, under 10 active; AID 1053135, 2014;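 active = inhibition above the mean over all tested compounds plus 3 SD, which no compound reached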
# IN-LEDGF confirm = inhibitors of HIV-1 IN-LEDGF/p75 DNA integration, confirmation, biochemical, TR-FRET | shares compounds with LEDGF integ inh | TR-FRET LEDGF/p75-dependent HIV-1 integration | inhibition, % at 3.7 µM | 2,000 tested, 36% active | AID 1053136, 2014; in the data active = inhibition above about 14%
# Numbers stand for hits; . = inactive; / = no result shown. Rows were chosen to be rich in hits. Some 1.9% of all compounds tested hit in one or more screens of this group.
SMILES,LEDGF integ inh,Rin1 Abl inh,UHRF1 MBD2 ctr,TDP2 absorb,MBD2 DNA inh,IN multimer act,TR-FRET interf,IN-LEDGF confirm
CC1(OC(=O)c2ccc(Cl)nc2)C(=O)C=C2C=C3CCCN3C=C2C1=O (configuration not stated),18,.,.,.,.,.,.,42
C[C@@H]1CCCN1c1cccc2c1S(=O)(=O)N1CC[C@H](C1)O2,.,/,.,.,.,/,/,/
CN(C)CCNC(=O)c1ccccc1,.,.,.,.,.,/,/,/
CC(C)(C)NC(=O)CN(C(=O)c1ccc(CN2CCOCC2)o1)c1ccc2c(c1)OCCO2,.,.,.,.,.,/,/,/
CC(=O)NCCc1nc2cc(NS(=O)(=O)c3ccc(Cl)cc3)ccc2n1C,.,.,.,.,.,/,/,/
COCCCN1C(=O)[C@H](CC(=O)NCc2ccc(C)o2)[C@]2(C(=O)OC)CCCCC=C12,.,/,.,.,.,/,/,/
COc1ccc(CCN(C(=O)C(F)(F)F)C(C(=O)NC2CCCC2)c2cccs2)cc1OC (configuration not stated),.,.,.,.,.,/,/,/
COc1ccc(-c2c(-c3cc(OC)cc(OC)c3)n(C)c3ccc(-c4cnc(N)nc4)cc23)cc1,.,.,.,.,.,/,/,/
O=[N+]([O-])c1ccc2nc(-c3ccncc3)[nH]c2c1,46,.,.,.,.,.,.,.
Cc1ccccc1OCCCN1CCOCC1,29,.,.,.,.,.,.,.
CN1C(=O)CC(c2ccccc2)CC1=O,.,.,.,.,.,/,/,/
O=C(Nc1ccc(F)cc1F)C1CCCN1S(=O)(=O)c1cccnc1 (configuration not stated),.,/,.,.,.,/,/,/
COc1ccc(N2CCN(C(=O)c3ccc4c(c3)[nH]c(=S)n3c5ccccc5nc43)CC2)cc1,15,/,43,.,.,.,.,.
O=C(N/N=C/C=C/c1ccco1)c1cccnc1,27,.,.,.,.,.,.,34
COC(=O)[C@]12CCCCC=C1N(Cc1cccc3ccccc13)C(=O)[C@H](CC(=O)N1CCCCC1)C2,82,/,.,.,.,.,.,.
COc1cccc(NC(=O)CN(C)C(=O)Cc2ccc3c(c2)OCCO3)c1,92.5,.,.,.,.,.,.,.
N=C1/C(=C\c2ccc(SCc3ccco3)o2)C(=O)N=C2SC=NN12,49,.,51,.,.,.,.,50
Cc1ccc(CN2CCN(C(=O)c3ccncc3)CC2)cc1,75.5,.,.,.,.,.,.,.
COc1ccc2cc(C(=O)C3CCCN(C(=O)c4cccnc4)C3)ccc2c1 (configuration not stated),.,.,.,.,.,/,/,/
O=C(CCl)Nc1ccc(S(=O)(=O)NC2=NCCCCC2)cc1,17.2,.,.,.,.,.,.,.
C=CCN1C(=O)[C@@H](CC(=O)NCCCOC)[C@]2(C(=O)OC)CCCCC=C12,.,/,.,.,.,/,/,/
CC1CCN(S(=O)(=O)c2cccc(C(=O)NCc3ccco3)c2)CC1,.,.,.,.,.,/,/,/
CCOc1ccc2c(c1)C(NC(C)=O)C(=O)N2CCN1CCOCC1 (configuration not stated),.,.,.,.,.,/,/,/
CC1(C(=O)Nc2ccc3nc[nH]c3c2)CCN1C(=O)C1(c2ccccc2)CCCC1 (configuration not stated),25,.,.,.,.,.,.,.
C[C@@H]1[C@H](O)[C@@H](C)/C=C/C=C/C=C/C=C/C=C/C=C/C=C/[C@H](OC2O[C@H](C)[C@@H](O)[C@H](N)[C@@H]2O)C[C@@H]2O[C@](O)(C[C@@H](O)C[C@@H](O)[C@H](O)CC[C@@H](O)C[C@@H](O)CC(=O)O[C@H]1C)C[C@H](O)[C@H]2C(=O)O (some centres not stated),31.9,/,.,.,.,.,.,77.8
SMILES,LEDGF integ inh,Rin1 Abl inh,UHRF1 MBD2 ctr,TDP2 absorb,MBD2 DNA inh,IN multimer act,TR-FRET interf,IN-LEDGF confirm
COc1ccc(S(=O)(=O)N2CCOCC2)cc1C(=O)Nc1cc(C)on1,86,.,.,.,.,.,.,.
CCOC(=O)[C@]12CCCC=C1N(CCCOC)C(=O)[C@@H]2CC(=O)N1CCCC1,.,/,.,.,.,/,/,/
O=C(NCc1c(F)cccc1F)C1CCCN(c2ncccn2)C1 (configuration not stated),.,/,.,.,.,/,/,/
Cc1ccc(CN2CCCCC(NC(=O)c3ccc4ccccc4c3)C2=O)cc1 (configuration not stated),.,/,.,.,.,/,/,/
O=C(O)c1cc(-c2ccccc2)n(-c2ccccc2)n1,.,.,.,.,.,/,/,/
Cc1noc(C)c1C(=O)Nc1ccccc1-c1ccccc1,27.0,.,.,.,.,.,.,.
Oc1ccc(NCc2cccc(OCc3ccc(F)cc3)c2)cc1,14,.,.,.,.,.,.,26
COc1ccc(Cn2c(C)c(CC(=O)Nc3ccc(Oc4cccnc4)c(C)c3)c3ccccc32)cc1,.,/,.,.,.,/,/,/
CCOC(=O)C1(CCOc2ccccc2)CCN(Cc2ccc(CO)o2)CC1,18,.,.,.,.,.,.,.
O=C(Nc1ccc(F)cc1)OCCN1C(=O)CCC12CCC(c1ccccc1)CC2 (configuration not stated),.,/,.,.,.,/,/,/
COc1ccc(-c2csc(C(C)(O)c3cccc(OC)c3)n2)cc1 (configuration not stated),22,.,.,.,.,.,.,.
CC1CCC2(CCC(=O)N2CCCOC(=O)c2ccccc2)CC1 (configuration not stated),.,/,.,.,.,/,/,/
O=C1/C(=C\c2ccco2)NC(=S)N1c1ccccc1,16,.,.,.,.,.,.,17
Cn1c(=O)c2ccccc2n(Cc2cccc(F)c2)c1=O,21,.,.,.,.,.,.,.
COC(=O)c1ccc(CSc2nnc(NCc3ccccc3)s2)o1,.,.,.,.,.,/,/,/
CNc1ccc(Br)cc(C(=O)/C=C/c2cc(OC)ccc2OC)c1=O,.,.,.,.,.,/,/,/
CCOC(=O)C1(CCOc2ccccc2)CCN(Cc2ccccc2O)CC1,.,.,.,.,.,/,/,/
COc1ccc(CNc2ccc(N3CCOCC3)cc2)cc1,.,.,.,.,.,/,/,/
